Calls of active or inactive are those of the source. The calls are words filed in the database; no cut-off is given here.
Tests used:
HepG2 = assay: Inhibition of glucogenesis in human HepG2 cells stimulated with 8-Br-cAMP at 3 uM assessed as effect on change in TORC2/CREB interaction measured by coimmunoprecipitation analysis; format: functional, cell-based
Outline: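 HepG2 cells treated with 3 μM compound. CREB association with CBP and TORC2 assessed by coimmunoprecipitation (antibody 2 h, protein A/G beads overnight at 4 °C) and western blot.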

Mus musculus [1] = assay: Inhibition of lipogenesis in C57BL/6 mouse supplemented with high-fat diet assessed as decrease in ChREBP mRNA expression at 20 mg/kg/day, ip administered for 1 week measured by RT-qPCR assay; format: functional, organism-based; settings: time 1.0 weeks
Outline: (§1)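 Male C57BL/6 mice were fed high-fat diet for 14 weeks from 5 weeks of age, then injected ip with 20 mg·kg−1·day−1 for 7 days or given vehicle. Epididymal and inguinal WAT were weighed, examined by H&E, and analysed. Transcripts were measured by Trizol/SYBR Green RT-qPCR; proteins by western blot. n = 5–9; mean ± SEM.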

Mus musculus [2] = assay: Anti-obesity activity in C57BL/6 mouse supplemented with normal chow diet assessed effect on total lean mass at 20 mg/kg/day, ip administered for 1 week measured by EchoMRI live analysis; format: functional, organism-based; settings: time 1.0 weeks
Outline: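 Normal-chow male C57BL/6 mice, 8 weeks old, ip 20 mg·kg−1·day−1 daily for 7 days. Total lean and fat mass measured in live animals by EchoMRI. Mean ± SEM, n = 5–9.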

Adipocyte [3] = assay: Inhibition of lipogenesis in mouse adipocytes isolated stromal vascular cells assessed as decrease in DGAT2 mRNA expression measured after 24 hrs by RT-qPCR assay; format: functional, cell-based
Outline: (§2)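 Stromal vascular cells from inguinal WAT of C57BL/6 mice, grown in DMEM/F12 + 10% FBS at 37 °C, 10% CO2. At confluence, induced 48 h with 5 μg/ml insulin, 1 μM dexamethasone, 0.5 mM isobutylmethylxanthine, then 6 days in 5 μg/ml insulin; fully differentiated day 8. Mature adipocytes exposed to inhibitor 24 h. Total RNA by Trizol, SYBR Green RT-qPCR; protein by western blot.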

Adipocyte [4] = assay: Inhibition of lipogenesis in mouse adipocytes isolated stromal vascular cells assessed as decrease in ChREBP mRNA expression measured after 24 hrs by RT-qPCR assay; format: functional, cell-based; outline: as §2
Mus musculus [5] = organism: Mus musculus; assay: Inhibition of glucogenesis in mouse assessed as decrease in occupancy of G6Pc promoter with FOXO1 in liver measured by ChIP-qPCR analysis; format: functional, organism-based
Outline: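 Livers from mice dosed ip at 20 mg·kg−1·day−1 for 7 days. Tissue crosslinked in 1% formaldehyde, lysed, sonicated to 200–1000 bp chromatin, immunoprecipitated with anti-FOXO1 or IgG. G6Pc promoter quantified by qPCR.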

Adipocyte [6] = assay: Inhibition of lipogenesis in mouse adipocytes isolated stromal vascular cells assessed as decrease in PPARgamma mRNA expression measured after 24 hrs by RT-qPCR assay; format: functional, cell-based; outline: as §2
Hepatocyte [7] = assay: Inhibition of lipogenesis in mouse primary hepatocytes assessed as decrease in HMGCS1 mRNA expression at 3 uM in presence of 100 nM insulin and 5 to 25 mM glucose measured after 18 hrs by RT-qPCR assay; format: functional, cell-based
Outline: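 Primary hepatocytes isolated from C57BL/6 mice by two-step perfusion. Cells incubated 18 h with 3 μM inhibitor, with 0 or 100 nM insulin and 5 or 25 mM glucose. Transcripts quantified by SYBR Green RT-qPCR after Trizol RNA extraction; proteins by western blot of lysates. Mean ± SEM.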

Adipocyte [8] = assay: Inhibition of lipogenesis in mouse adipocytes isolated stromal vascular cells assessed as decrease in LPL mRNA expression measured after 24 hrs by RT-qPCR assay; format: functional, cell-based; outline: as §2
Mus musculus [9] = assay: Inhibition of lipogenesis in C57BL/6 mouse supplemented with normal chow diet assessed as decrease in PPARgamma protein expression at 20 mg/kg/day, ip administered for 1 week measured measured by western blot analysis; format: functional, organism-based; settings: time 1.0 weeks
Outline: (§3)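 Eight-week-old male C57BL/6 mice on normal chow were given 20 mg·kg−1·day−1 ip daily for 7 days or vehicle. Epididymal WAT was collected. Lipogenic, adipogenic and fatty-acid-oxidation transcripts were quantified by Trizol extraction and SYBR Green RT-qPCR. FAS, ACC, PPARγ and C/EBPα protein were assessed by western blot. n = 5–9; mean ± SEM.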

Hepatocyte [10] = assay: Inhibition of glucogenesis in mouse primary hepatocytes stimulated with 100 uM 8-Br-cAMP assessed as decrease in FBP mRNA expression at 3 uM in combination with 2 mM metformin measured by RT-qPCR assay; format: functional, cell-based
Outline: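 Primary mouse hepatocytes given 3 μM compound with 2 mM metformin in the presence of 100 μM 8-Br-cAMP. Gluconeogenic gene mRNA measured by SYBR Green RT-qPCR. Mean ± SEM, three independent experiments.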

Mus musculus [11] = assay: Anti-obesity activity in C57BL/6 mouse supplemented with high fat diet assessed as decrease in hepatic G6Pc mRNA expression level at 20 mg/kg/day, ip administered for 1 week measured by RT-qPCR assay; format: functional, organism-based; settings: time 1.0 weeks
Outline: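 Hepatic G6Pc mRNA in male C57BL/6 mice fed HFD for 14 weeks, then ip 20 mg·kg−1·day−1 for 7 days. Liver RNA extracted with Trizol; SYBR Green RT-qPCR.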

Hepatocyte [12] = assay: Inhibition of glucogenesis in mouse primary hepatocytes stimulated with 100 uM 8-Br-cAMP assessed as decrease in PEPCK mRNA expression at 3 uM in presence of cAMP measured after 8 hrs by RT-qPCR assay; format: functional, cell-based
Outline: (§4)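 Primary mouse hepatocytes treated with 3 μM compound and 100 μM 8-Br-cAMP for 8 h. Trizol RNA, SYBR Green RT-qPCR of the named transcript. Mean ± SEM, three independent experiments.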

Hepatocyte [13] = assay: Inhibition of glucogenesis in mouse primary hepatocytes stimulated with 100 uM 8-Br-cAMP assessed as effect on HNF4alpha mRNA expression at 3 uM measured after 8 hrs by RT-qPCR assay; format: functional, cell-based; outline: as §4
Adipocyte [14] = assay: Inhibition of lipogenesis in mouse adipocytes isolated stromal vascular cells assessed as decrease in ACC protein expression measured after 24 hrs by western blot analysis; format: functional, cell-based
[15] = biological target: CREB-binding protein/Histone acetyltransferase p300 (Homo sapiens) (UniProt Q09472+Q92793); assay: Inhibition of CBP/p300 in human HepG2 cells stimulated with 100 uM 8-Br-cAMP assessed as induction of FOXO1 deacetylation at 3 uM measured after 6 hrs; format: cell-based
Outline: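 HepG2 cells given 3 μM compound and 100 μM 8-Br-cAMP for 6 h. Endogenous FOXO1 immunoprecipitated and its acetylation detected by immunoblot.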

Mus musculus [16] = assay: Inhibition of lipogenesis in C57BL/6 mouse supplemented with normal chow diet assessed as decrease in DGAT2 mRNA expression at 20 mg/kg/day, ip administered for 1 week measured by RT-qPCR assay; format: functional, organism-based; settings: time 1.0 weeks; outline: as §3
Mus musculus [17] = assay: Inhibition of lipogenesis in C57BL/6 mouse supplemented with high-fat diet assessed as decrease in C/EBPalpha protein expression at 20 mg/kg/day, ip administered for 1 week measured measured by western blot analysis; format: functional, organism-based; settings: time 1.0 weeks; outline: as §1
Mus musculus [18] = assay: Anti-obesity activity in C57BL/6 mouse supplemented with high fat diet assessed as effect on random blood glucose at 20 mg/kg/day, ip administered for 1 week; format: functional, organism-based; settings: time 1.0 weeks
Outline: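 Male C57BL/6 mice fed high-fat diet for 14 weeks from 5 weeks of age, then ip 20 mg·kg−1·day−1 for 7 days. Body weight, EchoMRI lean/fat mass, and random or 16 h-fasted blood glucose recorded, as the line states.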

Sequence of CREB-binding protein/Histone acetyltransferase p300 (Homo sapiens) (Q09472 whole entry, looked up): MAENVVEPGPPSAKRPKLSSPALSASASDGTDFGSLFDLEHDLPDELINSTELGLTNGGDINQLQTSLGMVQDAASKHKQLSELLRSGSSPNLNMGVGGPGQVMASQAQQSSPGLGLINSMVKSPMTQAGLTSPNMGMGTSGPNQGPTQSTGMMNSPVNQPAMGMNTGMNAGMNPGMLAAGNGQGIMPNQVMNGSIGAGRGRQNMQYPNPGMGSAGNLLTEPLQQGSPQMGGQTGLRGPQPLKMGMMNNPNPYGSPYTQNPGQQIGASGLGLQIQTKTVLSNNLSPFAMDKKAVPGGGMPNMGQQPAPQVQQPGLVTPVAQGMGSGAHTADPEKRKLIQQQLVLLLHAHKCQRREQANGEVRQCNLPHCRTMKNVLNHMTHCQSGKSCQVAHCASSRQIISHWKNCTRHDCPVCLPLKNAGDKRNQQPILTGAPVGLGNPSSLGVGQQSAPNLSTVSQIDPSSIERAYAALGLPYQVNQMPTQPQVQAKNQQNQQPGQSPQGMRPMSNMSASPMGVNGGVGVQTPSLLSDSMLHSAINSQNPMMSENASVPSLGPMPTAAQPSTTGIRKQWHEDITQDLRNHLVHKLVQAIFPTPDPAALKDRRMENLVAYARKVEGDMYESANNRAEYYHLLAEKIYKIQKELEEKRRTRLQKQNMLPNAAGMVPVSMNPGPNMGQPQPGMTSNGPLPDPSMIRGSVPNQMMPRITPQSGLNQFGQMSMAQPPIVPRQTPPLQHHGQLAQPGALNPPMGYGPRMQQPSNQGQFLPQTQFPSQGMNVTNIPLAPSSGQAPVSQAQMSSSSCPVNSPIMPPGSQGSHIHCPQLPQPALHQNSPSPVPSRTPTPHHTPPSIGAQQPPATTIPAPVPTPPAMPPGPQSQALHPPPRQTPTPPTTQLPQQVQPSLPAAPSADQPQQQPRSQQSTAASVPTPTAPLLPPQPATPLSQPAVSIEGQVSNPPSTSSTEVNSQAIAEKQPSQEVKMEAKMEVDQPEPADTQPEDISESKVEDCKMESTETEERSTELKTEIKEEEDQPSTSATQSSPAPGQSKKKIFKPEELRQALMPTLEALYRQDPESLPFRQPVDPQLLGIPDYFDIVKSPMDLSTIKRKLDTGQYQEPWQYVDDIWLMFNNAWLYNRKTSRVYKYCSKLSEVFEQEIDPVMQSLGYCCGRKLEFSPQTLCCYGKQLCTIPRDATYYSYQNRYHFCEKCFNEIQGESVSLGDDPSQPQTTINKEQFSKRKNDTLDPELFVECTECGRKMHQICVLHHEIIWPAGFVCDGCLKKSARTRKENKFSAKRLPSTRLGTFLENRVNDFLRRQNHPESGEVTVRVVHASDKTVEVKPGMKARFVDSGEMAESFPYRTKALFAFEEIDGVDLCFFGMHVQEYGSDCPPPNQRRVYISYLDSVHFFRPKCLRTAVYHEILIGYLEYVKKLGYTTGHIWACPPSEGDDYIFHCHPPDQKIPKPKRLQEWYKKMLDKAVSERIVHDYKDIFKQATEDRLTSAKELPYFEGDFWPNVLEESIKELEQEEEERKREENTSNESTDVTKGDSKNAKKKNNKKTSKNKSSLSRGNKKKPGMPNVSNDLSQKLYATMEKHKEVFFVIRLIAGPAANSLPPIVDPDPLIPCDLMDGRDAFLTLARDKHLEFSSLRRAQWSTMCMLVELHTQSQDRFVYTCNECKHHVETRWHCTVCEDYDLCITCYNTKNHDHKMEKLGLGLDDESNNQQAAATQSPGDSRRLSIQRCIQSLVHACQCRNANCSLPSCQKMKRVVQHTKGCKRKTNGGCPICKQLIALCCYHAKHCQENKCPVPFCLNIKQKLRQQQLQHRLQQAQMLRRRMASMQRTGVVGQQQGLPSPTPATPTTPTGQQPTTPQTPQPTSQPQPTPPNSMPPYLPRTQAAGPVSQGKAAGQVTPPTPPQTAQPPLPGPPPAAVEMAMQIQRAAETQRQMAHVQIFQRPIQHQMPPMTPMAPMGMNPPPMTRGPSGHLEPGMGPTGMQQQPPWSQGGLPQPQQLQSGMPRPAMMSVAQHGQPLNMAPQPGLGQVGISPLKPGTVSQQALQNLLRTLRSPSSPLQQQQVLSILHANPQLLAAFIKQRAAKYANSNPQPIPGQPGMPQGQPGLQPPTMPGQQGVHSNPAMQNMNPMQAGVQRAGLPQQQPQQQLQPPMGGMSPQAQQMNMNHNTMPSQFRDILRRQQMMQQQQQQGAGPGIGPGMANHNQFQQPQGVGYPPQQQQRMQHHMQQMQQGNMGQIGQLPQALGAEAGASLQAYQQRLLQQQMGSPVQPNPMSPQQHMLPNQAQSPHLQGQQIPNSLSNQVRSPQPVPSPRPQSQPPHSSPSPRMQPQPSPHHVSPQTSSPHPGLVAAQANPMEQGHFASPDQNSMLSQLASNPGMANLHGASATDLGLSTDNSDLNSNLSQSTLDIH
Sequence of CREB-binding protein/Histone acetyltransferase p300 (Homo sapiens) (Q92793 whole entry, looked up): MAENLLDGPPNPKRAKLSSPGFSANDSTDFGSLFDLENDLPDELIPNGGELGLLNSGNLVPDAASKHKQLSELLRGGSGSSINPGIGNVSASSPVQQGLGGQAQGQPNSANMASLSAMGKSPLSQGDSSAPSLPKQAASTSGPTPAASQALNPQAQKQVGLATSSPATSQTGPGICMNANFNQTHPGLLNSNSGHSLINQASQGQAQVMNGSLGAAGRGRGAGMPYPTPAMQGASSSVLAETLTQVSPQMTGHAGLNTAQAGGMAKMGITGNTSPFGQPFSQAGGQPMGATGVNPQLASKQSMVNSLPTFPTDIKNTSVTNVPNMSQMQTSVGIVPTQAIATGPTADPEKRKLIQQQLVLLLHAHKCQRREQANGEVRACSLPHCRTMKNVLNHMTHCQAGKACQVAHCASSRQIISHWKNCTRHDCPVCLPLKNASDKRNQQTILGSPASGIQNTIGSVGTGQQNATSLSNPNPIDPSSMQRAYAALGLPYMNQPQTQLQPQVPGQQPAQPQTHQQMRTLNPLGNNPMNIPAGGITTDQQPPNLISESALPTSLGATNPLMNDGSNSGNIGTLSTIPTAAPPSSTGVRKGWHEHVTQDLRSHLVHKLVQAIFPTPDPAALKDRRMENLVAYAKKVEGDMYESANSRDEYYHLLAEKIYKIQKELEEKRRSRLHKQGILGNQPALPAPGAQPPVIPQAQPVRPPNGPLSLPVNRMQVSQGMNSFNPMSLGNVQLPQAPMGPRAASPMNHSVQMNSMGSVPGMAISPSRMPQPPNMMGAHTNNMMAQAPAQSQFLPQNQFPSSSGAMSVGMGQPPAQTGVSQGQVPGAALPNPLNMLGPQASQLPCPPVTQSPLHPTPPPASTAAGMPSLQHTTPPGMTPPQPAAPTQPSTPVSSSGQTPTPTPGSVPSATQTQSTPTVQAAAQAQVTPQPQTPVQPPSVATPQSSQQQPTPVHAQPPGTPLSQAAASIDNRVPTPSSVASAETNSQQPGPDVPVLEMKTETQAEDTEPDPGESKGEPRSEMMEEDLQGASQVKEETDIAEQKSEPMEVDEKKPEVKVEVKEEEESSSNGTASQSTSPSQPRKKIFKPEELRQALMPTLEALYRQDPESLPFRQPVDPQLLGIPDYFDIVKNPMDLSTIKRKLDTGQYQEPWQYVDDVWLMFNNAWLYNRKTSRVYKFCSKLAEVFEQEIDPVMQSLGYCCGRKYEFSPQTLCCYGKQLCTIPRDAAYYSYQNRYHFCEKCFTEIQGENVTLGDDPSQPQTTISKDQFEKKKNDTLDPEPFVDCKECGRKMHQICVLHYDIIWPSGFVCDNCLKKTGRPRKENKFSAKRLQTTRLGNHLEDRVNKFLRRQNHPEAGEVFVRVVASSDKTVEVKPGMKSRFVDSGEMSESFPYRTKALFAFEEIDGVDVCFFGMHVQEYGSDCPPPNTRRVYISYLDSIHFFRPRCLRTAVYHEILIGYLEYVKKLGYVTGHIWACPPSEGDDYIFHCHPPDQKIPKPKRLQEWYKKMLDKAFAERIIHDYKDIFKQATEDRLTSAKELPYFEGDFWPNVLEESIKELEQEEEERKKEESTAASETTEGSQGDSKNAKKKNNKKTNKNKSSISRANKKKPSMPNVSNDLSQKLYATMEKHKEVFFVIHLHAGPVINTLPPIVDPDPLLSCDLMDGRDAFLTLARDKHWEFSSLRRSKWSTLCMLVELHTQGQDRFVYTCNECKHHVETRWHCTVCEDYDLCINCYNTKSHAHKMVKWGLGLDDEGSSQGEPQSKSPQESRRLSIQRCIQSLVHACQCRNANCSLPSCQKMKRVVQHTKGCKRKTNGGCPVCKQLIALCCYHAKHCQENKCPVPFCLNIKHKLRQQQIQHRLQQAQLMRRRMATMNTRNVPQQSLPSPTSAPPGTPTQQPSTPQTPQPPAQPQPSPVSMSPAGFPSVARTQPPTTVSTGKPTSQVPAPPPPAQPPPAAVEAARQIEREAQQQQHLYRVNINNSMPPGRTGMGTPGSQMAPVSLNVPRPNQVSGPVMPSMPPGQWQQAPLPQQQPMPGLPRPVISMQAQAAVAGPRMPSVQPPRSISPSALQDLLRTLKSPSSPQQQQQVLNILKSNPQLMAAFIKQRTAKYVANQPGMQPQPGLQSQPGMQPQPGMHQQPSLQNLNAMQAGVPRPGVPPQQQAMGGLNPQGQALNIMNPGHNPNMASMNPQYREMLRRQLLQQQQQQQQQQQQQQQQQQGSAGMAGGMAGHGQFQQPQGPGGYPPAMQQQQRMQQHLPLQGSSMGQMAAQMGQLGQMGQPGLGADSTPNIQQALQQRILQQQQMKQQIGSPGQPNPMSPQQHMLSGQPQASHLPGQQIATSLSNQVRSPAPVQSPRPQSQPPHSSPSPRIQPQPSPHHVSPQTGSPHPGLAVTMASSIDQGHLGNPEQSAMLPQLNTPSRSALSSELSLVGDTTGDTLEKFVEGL

## CNC(=O)Nc1ccc2c(c1)CCS21OC(=O)N(CC(=O)N(Cc2ccc(F)cc2)[C@@H](C)C(F)(F)F)C1=O (some centres undefined)
HepG2
  inhibition: inactive
Mus musculus [1]
  inhibition: Active
Mus musculus [2]
  Activity: inactive
Adipocyte [3]
  inhibition: Active
Adipocyte [4]
  inhibition: Active
Mus musculus [5]
  inhibition: Active
Adipocyte [6]
  inhibition: Active
Hepatocyte [7]
  inhibition: Active
Adipocyte [8]
  inhibition: Active
Mus musculus [9]
  inhibition: Active
Hepatocyte [10]
  inhibition: Active
Mus musculus [11]
  Activity: Active
Hepatocyte [12]
  inhibition: Active
Hepatocyte [13]
  inhibition: inactive
Adipocyte [14]
  inhibition: Active
[15]
  inhibition: Active
Mus musculus [16]
  inhibition: Active
Mus musculus [17]
  inhibition: Active
Mus musculus [18]
  Activity: inactive

From ChEMBL document CHEMBL5674890, “Selective inhibition of CBP/p300 HAT by A-485 results in suppression of lipogenesis and hepatic gluconeogenesis” (Cell Death Dis, 2020)
